MPTP block: mitochondrial permeability transition pore inhibitors, primary screen, biochemical, isolated mouse mitochondria, absorbance; Ca2+ swelling absorbance, 30 min; hit rate 1.4% among 360,000; inhibition, % at 10 µM;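 active means inhibition of 50% or more, scaled per plate between neutral and stimulator controls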
GRIN3A LBD mod: binders of NR3A ligand-binding domain, primary screen, biophysical, differential scanning fluorimetry, uHTS; Glutamate receptor ionotropic, NMDA 3A (GRIN3A) ligand-binding domain; NR3A LBD differential scanning fluorimetry, Tm shift; 0% = protein alone, 100% = glycine-bound protein; Tm shift relative to glycine control, % at 25 µM; hit rate 2.5% among 340,000; AID 1259313, 2017;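 active means melting temperature shift of at least 10% of the positive control shift, at one fixed dose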
MT1-MMP act inh: blockers of MT1-MMP proenzyme processing, primary screen, HT1080 RFP-PRO-GFP cells, GFP/RFP fluorescence; Matrix metalloproteinase-14 (Homo sapiens), P50281; GFP/RFP ratio fluorescence, overnight; percent of plate control window, DMSO zero; GFP/RFP ratio change, % at 20 µM; hit rate 0.061% among 360,000; AID 651647, 2012;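 active means GFP/RFP ratio change of at least 30% with cell ATP level not reduced by more than half and red fluorescence within 50% of control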
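Material: RFP-PRO-GFP reporter HT1080 cells. Dosing: single-point 20 µM compound, 1% DMSO. Controls: DMSO and RFP-L50D-GFP cell wells. Timing: cells overnight before dosing, compound overnight, 37 °C, 5% CO2. Measure: GFP/RFP fluorescence ratio.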
ADAM10 inh: human ADAM10 inhibitors, primary screen, biochemical, QFRET, HTS. recombinant ADAM10, EDANS/DABCYL FRET peptide cleavage, 3 h. inhibition, % at 7 µM. hit rate 0.62% among 370,000;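 active means inhibition above a per-campaign cutoff equal to the mean of compounds falling between control-based bounds plus 3 SD, cut at about 20% in these data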
ADAM17 inh: ADAM17 inhibitors, primary screen, biochemical, QFRET; Disintegrin and metalloproteinase domain-containing protein 17 (Homo sapiens), P78536; recombinant ADAM17, EDANS/DABCYL FRET peptide cleavage; inhibition, % at 6.95 µM; hit rate 0.83% among 370,000; AID 720648, 2013;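 active means inhibition above the mean of compounds lying between control limits plus 3 SD, set per campaign, cut at about 8.5% in these data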
Target sequence (P78536 215-824 limits assumed): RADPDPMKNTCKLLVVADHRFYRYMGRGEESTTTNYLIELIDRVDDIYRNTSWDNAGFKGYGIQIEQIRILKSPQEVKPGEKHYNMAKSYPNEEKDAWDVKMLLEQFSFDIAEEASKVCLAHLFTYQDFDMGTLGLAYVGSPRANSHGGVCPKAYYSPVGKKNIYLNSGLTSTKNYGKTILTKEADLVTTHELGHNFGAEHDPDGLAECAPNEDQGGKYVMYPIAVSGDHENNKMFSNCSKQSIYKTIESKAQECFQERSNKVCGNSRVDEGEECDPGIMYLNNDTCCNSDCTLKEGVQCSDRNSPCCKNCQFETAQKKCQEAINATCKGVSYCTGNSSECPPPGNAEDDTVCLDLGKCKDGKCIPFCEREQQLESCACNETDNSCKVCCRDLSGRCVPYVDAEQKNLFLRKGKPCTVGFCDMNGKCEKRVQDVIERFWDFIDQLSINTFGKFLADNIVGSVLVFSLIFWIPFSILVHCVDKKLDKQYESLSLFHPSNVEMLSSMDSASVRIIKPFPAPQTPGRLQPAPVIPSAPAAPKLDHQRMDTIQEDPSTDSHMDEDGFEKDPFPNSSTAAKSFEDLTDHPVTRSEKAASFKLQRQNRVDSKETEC
SKN-1 block: suppressors of acrylamide-induced Pgst-4::GFP reporter in worms, primary screen, SKN-1 inhibitor project, whole organism, uHTS, GFP/RFP fluorescence ratio, strain VP596. C. elegans VP596 Pgst-4::GFP/RFP ratio, 24 h. inhibition, % at 21.8 µM. hit rate 0.49% among 360,000. AID 624304, 2012;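 active means interference check ratio from 0.5 to 1.5 plus GFP to RFP signal ratio inhibition reaching or exceeding a fixed threshold, cut at about 30% in these data, passing the limit was not always enough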
MPTP counter: fluorescence retest of MPTP screen hits in isolated mitochondria, single concentration | hit rate 78% among 5,000 | AID 624504, 2012 | inhibition, % at 10 µM | shares compounds with MPTP block | membrane potential, Rhodamine 123 fluorescence; in the data active means inhibition above about 22%
MPTP swell DR: mitochondrial permeability transition pore inhibitors, dose response, biochemical, absorbance, uHTS hits. hit rate 58% among 780. IC50, µM. isolated mitochondria swelling. shares compounds with MPTP block; in the data active means IC50 below about 20 µM
MPTP counter DR: fluorescent counter-screen in isolated mitochondria, dose response, counter-screen for MPTP inhibitor project, biochemical, fluorescence, uHTS hits | shares compounds with MPTP block | isolated mitochondria counterscreen, fluorescence read-out | IC50, µM | hit rate 49% among 780; in the data active means IC50 below about 80 µM
Large screens that a line does not name were inactive (follow-up assays come after a bar, where shown). A selection: hits, their analogues and other compounds. The true share with any hit is near 4.7%.

C[n+]1c(-c2ccccc2)sc2ccccc21	none
Clc1ccc(COC(Cn2ccnc2)c2ccc(Cl)cc2Cl)c(Cl)c1 (configuration not stated)	none
CN1CC(C(=O)c2ccc(Cl)cc2)C(c2ccccc2)C1 (configuration not stated)	none
CCN(CC)S(=O)(=O)c1ccc(NN=C(C#N)C#N)cc1	MPTP block 103, GRIN3A LBD mod 13 | MPTP counter 80
C[C@]12CCC3C(CC[C@H]4C[C@@H](O)CC[C@]34C)C1C[C@@H](Br)[C@@H]2O (some centres not stated)	none (no result: MPTP block, MT1-MMP act inh, SKN-1 block)
Oc1cc(Cl)ccc1Oc1ccc(Cl)cc1Cl	MPTP block 92 | MPTP counter 99
CCCc1nc2ccc(Br)cc2c(=O)n1-c1ccc([N+](=O)[O-])c(C(F)(F)F)c1	MPTP block 94 | MPTP counter 79
COc1ccccc1/C=C1\C(=O)NC(=S)N(c2ccccc2)C1=O	none
CCCNS(=O)(=O)c1ccc(OCC(=O)N2CCN(Cc3ccc4c(c3)OCO4)CC2)cc1	none
COc1cc2c(cc1OC)[C@@H]1C(=O)c3ccc4c(c3O[C@@H]1CO2)C[C@H](C(C)C)O4	MPTP block 96 | MPTP counter 83
CC1(C)C(=O)CC[C@@]2(C)C1=CCC1C2CC[C@]2(C)C(=O)CCC12 (some centres not stated)	MPTP block 59 | MPTP counter inactive | MPTP swell DR 6.3 | MPTP counter DR 13
CCCCn1c(O)c(C=NCc2ccc3c(c2)OCO3)c(=O)[nH]c1=O	GRIN3A LBD mod 11
CN(C)c1ccc(/C=C/c2cc[n+](C)c3ccccc23)cc1	MPTP block 75 | MPTP counter 66
ClC(Cl)=C(c1ccc(Cl)cc1)c1ccc(Cl)cc1	MPTP block 77 | MPTP counter inactive | MPTP swell DR inactive | MPTP counter DR 78
COC(=O)C1=C(c2cccc(OCc3ccccc3)c2)C[C@@H]2CC[C@H]1N2C(=O)NCc1ccccc1C(F)(F)F	none
CCN1CCN(C(=O)Cc2coc3ccc4ccccc4c23)CC1	none
CN(C)c1ccc(/C=C/C=C/c2sc3ccccc3[n+]2C)cc1	MPTP block 57 | MPTP counter 65
COc1ccc(N2C(=O)NC(=O)/C(=C\c3ccc([N+](=O)[O-])s3)C2=O)cc1	MPTP block 56 | MPTP counter inactive
O=C1NC(=O)N(c2ccccc2)C(=O)/C1=C/c1ccc(Sc2ccccc2)o1	MPTP block 51 (no result: ADAM10 inh, ADAM17 inh) | MPTP counter 43
COC(=O)C1=C(c2ccc(-c3ccccc3)c(F)c2)C[C@@H]2CC[C@H]1N2C(=O)NC1CCCCC1	none
COC(=O)c1c(C)n(Cc2ccccc2)c2ccc(O)cc12	GRIN3A LBD mod 14
CC[n+]1c(/C=C/C=C/c2ccc(N(C)C)cc2)sc2ccccc21	MPTP block 134 | MPTP counter 71
CN1CCC(O)(c2ccccc2)C(C(=O)c2ccccc2)C1 (configuration not stated)	MPTP block 55 | MPTP counter inactive | MPTP swell DR inactive | MPTP counter DR inactive
Oc1c(Cl)c(Cl)c(Cl)c(Cl)c1Cl	MPTP block 73, GRIN3A LBD mod 19 | MPTP counter 88
CC1=NNC(=O)C1Br (configuration not stated)	none
COc1ccc(N2C(=O)NC(=O)/C(=C/c3ccc([N+](=O)[O-])s3)C2=O)cc1	none
CCC(=Nc1ccc(OC)cc1OC)c1c(O)n(C)c(=O)n(C)c1=O	none
COC(=O)C1=C(c2ccc(OC)c(OC)c2)C[C@@H]2CC[C@H]1N2C(=O)NCC1CC1	none
N#CC(C#N)=NNc1ccc(-n2ccc(C(F)(F)F)n2)cc1	MPTP block 78 | MPTP counter 82
CCOc1ccc(CC2C(=O)NC(=O)N(c3ccc(CC)cc3)C2=O)cc1 (configuration not stated)	none
CC(C)Cn1cc(C(=O)N2CCC3(CC2)OCCO3)c2c3ccccc3n(C)c2c1=O	none
CCC(=Nc1cccc(C(F)(F)F)c1)c1c(O)n(C)c(=O)n(C)c1=O	MPTP block 80 | MPTP counter inactive | MPTP swell DR 9 | MPTP counter DR 14
CCN1CCC(O)(c2ccccc2)C(C(=O)c2ccccc2)C1 (configuration not stated)	none
COc1cc2c(cc1OC)C1C(=O)c3ccc4c(c3OC1CO2)CC(C(C)C)O4 (configuration not stated)	MPTP block 103 | MPTP counter 88
C=CCn1c(O)c(C(CC)=Nc2ccc(N(CC)CC)cc2)c(=O)[nH]c1=O	MPTP block 75 | MPTP counter 29
O=C(Nc1ccc(Cl)cc1)Nc1nccs1	MPTP block 86, GRIN3A LBD mod 28 | MPTP counter 89
Cc1ccc(S(=O)(=O)N2CCCCC2)cc1NC(=O)CN1CC=C(c2ccccc2)CC1	none
Cc1cc(C(=O)N2CCC3(CC2)OCCO3)no1	none
S=C(c1ccc(Cl)cc1)N1CCOCC1	none
CCN1C(=O)/C(=C/c2ccc(N(CC)CC)cc2OC)C(=O)NC1=S	MPTP block 66, GRIN3A LBD mod 14, SKN-1 block 45 | MPTP counter inactive
CCC(=C(c1ccc(O)cc1)c1ccc(OCCN(C)C)cc1)c1ccccc1	none (no result: GRIN3A LBD mod) | MPTP swell DR inactive | MPTP counter DR inactive
CC1=CC(=O)C2=C(C)CC(O)C3C(C)C(=O)OC3C12 (configuration not stated)	none
O=c1[nH]c(=O)n(Cc2ccccc2)c(O)c1C=NCCCO	none
Cc1cc(C)n(-c2ccc(NN=C(C#N)C#N)cc2)n1	MPTP block 84 | MPTP counter 90
O=C1CCN(C(=O)Cc2ccccc2[N+](=O)[O-])CC1	none
CCCCn1c(=O)c(C=Nc2cccnc2Cl)c(O)n(CCCCl)c1=O	none

Screening data deposited in PubChem BioAssay by several laboratories.
